AHR activator – human AHR activation | P35869 | activation, % at 5 µM | 320,000 tested, 2.5% active | AID 2796 | AHR-responsive luciferase reporter cells, luminescence; in the data active = activation above about 47%;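 also: 0% = vehicle wells and 100% = reference agonist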
FXN GAA850 act – increases GAA850 frataxin promoter reporter activity; AID 540364; activation, % at 6 µM; HEK293 lucGAA850 FXN promoter luciferase reporter, 24 h; percent of 10 µM SAHA response; 360,000 tested, 0.56% active;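 active = activation above the average of all compounds screened plus 3 SD, cutoff fixed separately per campaign, cut at about 7.5% in these data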;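 also: 0% = DMSO wells and 100% = 10 µM SAHA wells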
CTSL1 counter – blocks F. hepatica cathepsin L1 in PFM18AAP counter-screen; recombinant F. hepatica cathepsin L1, Z-Leu-Arg-MCA fluorescence; inhibition, % at 5.96 µM; 300,000 tested, 0.49% active;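 active = inhibition above the mean of all tested compounds plus 3 SD, set per screening campaign, cut at about 17% in these data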;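 also: 0% = plate median of test compound wells and 100% = 1 µM Z-Phe-Ala-diazomethylketone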
PfM18AAP inh – blocks P. falciparum M18 aspartyl aminopeptidase; recombinant PfM18AAP, H-Glu-NHMec fluorogenic cleavage; inhibition, % at 7.35 µM; 290,000 tested, 1.2% active;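 active = inhibition above the campaign mean inhibition over all tested compounds plus 3 SD, cut at about 28% in these data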;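 also: 0% = plate median of test compound wells and 100% = 2 mM ZnCl2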
SENP1 inh – SENP1 (human) catalytic domain inhibition; recombinant SENP1 catalytic domain, CyPet-SUMO1-YPet FRET cleavage; inhibition, % at 10 µM; 360,000 tested, 0.21% active; AID 624204;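 active = inhibition at least 30% at 10 µM, raw YFP signal under a set limit, fluorescence ratio 0.5 to 1.5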;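 also: 0% = enzyme with DMSO and 100% = no enzyme wells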
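Test system: human SENP1 catalytic domain; medium: Tris pH 8 buffer plus EDTA, NaCl, BME, BSA, NP40, catalase; incubation: 50 min reaction at room temperature; technique: FRET, CFP and YFP emission; controls: no-enzyme low control and enzyme-plus-DMSO high control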
HDAC3 inhib – inhibitors of human histone deacetylase 3; inhibition, % at 8.3 µM; O15379; 320,000 tested, 0.15% active; recombinant HDAC3, fluorogenic peptide/trypsin coupled, fluorescence; in the data active = inhibition above about 26%, passing the limit was not always enough
Target sequence (O15379 whole entry, looked up): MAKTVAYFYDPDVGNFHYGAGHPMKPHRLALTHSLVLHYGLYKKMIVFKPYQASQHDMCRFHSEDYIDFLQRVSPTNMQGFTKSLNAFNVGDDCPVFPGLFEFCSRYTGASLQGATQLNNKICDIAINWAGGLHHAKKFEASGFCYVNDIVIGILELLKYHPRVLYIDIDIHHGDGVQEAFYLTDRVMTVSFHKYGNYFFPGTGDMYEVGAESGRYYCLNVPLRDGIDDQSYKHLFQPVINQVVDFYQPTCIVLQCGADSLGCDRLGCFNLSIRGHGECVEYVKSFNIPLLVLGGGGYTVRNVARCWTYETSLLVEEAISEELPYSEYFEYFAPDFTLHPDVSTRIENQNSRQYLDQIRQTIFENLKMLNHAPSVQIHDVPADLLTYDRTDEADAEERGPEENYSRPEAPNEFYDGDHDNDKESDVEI
* = called active by the depositor. The list is not random: actives were taken first. Their share in the collection is about 4.2%.

For CCNC(=S)N(CCO)Cc1cc2cc3c(cc2[nH]c1=O)OCO3 the results were AHR activator 43, FXN GAA850 act 0, CTSL1 counter 2, PfM18AAP inh -6, SENP1 inh 2 and HDAC3 inhib -1.
Screening Cc1cc(C)cc(OCC(=O)NCc2nc(-c3ccccc3)no2)c1 returned AHR activator 15, FXN GAA850 act 0, CTSL1 counter 0, PfM18AAP inh -11, SENP1 inh 4 and HDAC3 inhib -2.
COc1cc(/C=N/NC(=O)NC2CCCCC2)cc(OC)c1O was read as AHR activator 6, FXN GAA850 act 1, CTSL1 counter 5, PfM18AAP inh 29*, SENP1 inh 1 and HDAC3 inhib 1.
For COc1ccc(CC(=O)Nc2ccc(OC)c(NC(=O)c3ccco3)c2)cc1 the results were AHR activator 9, FXN GAA850 act -1, CTSL1 counter 0, PfM18AAP inh -7, SENP1 inh -1 and HDAC3 inhib 3.
For COc1ccc(-c2cc(C(=O)Nc3cc(Br)ccc3O)no2)cc1 the results were AHR activator 1, FXN GAA850 act 1, CTSL1 counter 5, PfM18AAP inh 0, SENP1 inh 2 and HDAC3 inhib 2.
Screening Cc1cc(C)nc(NC(=O)c2cnc3sccn3c2=O)n1 returned AHR activator 70*, FXN GAA850 act -1, CTSL1 counter 0, PfM18AAP inh 3, SENP1 inh -6 and HDAC3 inhib -4.
Screening COc1cc2ccccc2cc1C(=O)Nc1ccc(Cl)cn1 returned AHR activator 53*, FXN GAA850 act 7, CTSL1 counter 2, PfM18AAP inh 1, SENP1 inh 1 and HDAC3 inhib 5.
`CCOc1cc(C(=O)NC2=NCCS2)cc(OCC)c1OCC` gave AHR activator 55*, FXN GAA850 act -1, CTSL1 counter 0, PfM18AAP inh -4, SENP1 inh 1 and HDAC3 inhib 3.
O=C(NN1C(=O)C2C3C=CC(C3)C2C1=O)c1ccccc1 (stereo unspecified) was read as AHR activator -1, FXN GAA850 act 2, CTSL1 counter 2, PfM18AAP inh 4 and SENP1 inh 3.
O=C(NCc1ccncc1)[C@@H]1CCCN1C(=O)[C@H]1CCCN1C(=O)c1cccc(Cl)c1 was read as SENP1 inh 3.
`CCCCOCCCNc1ncnc2c1[nH]c1ccccc12` gave AHR activator 22, FXN GAA850 act -6, CTSL1 counter -1, PfM18AAP inh 6, SENP1 inh -14 and HDAC3 inhib 2.
For COCCCNC(=O)CCC(=O)NNc1nc2ccccc2c2nc(-c3ccccc3)nn12 the results were AHR activator 62*, FXN GAA850 act 2, CTSL1 counter -2, PfM18AAP inh 3, SENP1 inh 3 and HDAC3 inhib 1.
Screening COc1ccc(C(=O)O/N=C(\N)c2ccc(Cl)cc2)cc1 returned AHR activator -3, FXN GAA850 act 4, CTSL1 counter -1, PfM18AAP inh 1, SENP1 inh 4 and HDAC3 inhib -6.
O=C(Nc1cccc(-c2csc(Nc3ccccc3)n2)c1)c1cc([N+](=O)[O-])cc(C(F)(F)F)c1 was read as AHR activator 31, FXN GAA850 act -2, CTSL1 counter 4, PfM18AAP inh -7, SENP1 inh 0 and HDAC3 inhib -2.
`COc1ccc(CN2C(=O)CSCC2(C)C(=O)Nc2ccc3c(c2)OCCO3)cc1` (stereo unspecified) gave SENP1 inh 1.
CN(CC(=O)Nc1ccc(F)c(F)c1F)C(=O)c1cc(S(=O)(=O)N(C)C)ccc1N1CCCC1 was read as FXN GAA850 act 1 and SENP1 inh -2.
`CC1=NCCN1CCNC(=O)Nc1ccc(F)cc1` gave AHR activator -1, FXN GAA850 act 1, CTSL1 counter 0, PfM18AAP inh 6, SENP1 inh -2 and HDAC3 inhib -1.
For Cc1c(-c2nc(-c3ccncc3)no2)cccc1[N+](=O)[O-] the results were AHR activator 65*, FXN GAA850 act 3, CTSL1 counter 0, PfM18AAP inh -11, SENP1 inh 2 and HDAC3 inhib 9.
Nn1c(-c2ccccc2)nc2cc(Cl)ccc2c1=O was read as AHR activator 52*, FXN GAA850 act -1, CTSL1 counter -1, PfM18AAP inh 3, SENP1 inh 1 and HDAC3 inhib -6.
`COc1ccc(C(=O)n2cnc3ccccc32)cc1Br` gave AHR activator -1, FXN GAA850 act 1, CTSL1 counter -1, SENP1 inh 3 and HDAC3 inhib 9.
Screening CN(CC(=O)Nc1c(Cl)cccc1Cl)C(=O)Cc1ccc(S(=O)(=O)N2CCOCC2)s1 returned AHR activator -2, FXN GAA850 act -1, CTSL1 counter 1, PfM18AAP inh -9, SENP1 inh 0 and HDAC3 inhib -1.
CCCC(=O)Oc1ccc(N(C(=O)CCC)S(=O)(=O)c2cccc([N+](=O)[O-])c2)cc1 was read as AHR activator -3, FXN GAA850 act 0, CTSL1 counter -6, PfM18AAP inh -8, SENP1 inh 5 and HDAC3 inhib 50*.
`CC(C)(C)C1CCC(=NNC(=S)Nc2cccnc2)CC1` (stereo unspecified) gave AHR activator 29, FXN GAA850 act -2, CTSL1 counter 19*, PfM18AAP inh 15, SENP1 inh 2 and HDAC3 inhib 1.
COc1ccc(Nc2nc(N)nc(COc3ccc(OC)cc3)n2)cc1 was read as AHR activator 60*, FXN GAA850 act 1, CTSL1 counter 2, PfM18AAP inh 0, SENP1 inh 3 and HDAC3 inhib 2.
O=C(NCCN1C(=O)S/C(=C\c2ccccc2F)C1=O)C1=COCCO1 was read as AHR activator -3, FXN GAA850 act -5, CTSL1 counter 3 and SENP1 inh -1.
Screening O=C(COC(=O)CNC(=O)C1CCCCC1)Nc1ccc2ccccc2c1 returned AHR activator 5, FXN GAA850 act 2, CTSL1 counter 27*, PfM18AAP inh 2, SENP1 inh 0 and HDAC3 inhib 2.
For O=C(NC1CCCCCCC1)c1ccc2c(c1)OCO2 the results were AHR activator 69*, FXN GAA850 act 3, CTSL1 counter -2, PfM18AAP inh 2, SENP1 inh -1 and HDAC3 inhib 2.
`Cc1ccc(NS(=O)(=O)c2ccc(N/N=C/c3ccncc3)c([N+](=O)[O-])c2)c(C)c1` gave AHR activator 48*, FXN GAA850 act 3, CTSL1 counter 0, PfM18AAP inh -5, SENP1 inh 3 and HDAC3 inhib -7.
Screening COc1ccc(CCNC(=O)c2cnc3n(c2=O)CCS3)cc1OC returned AHR activator 7, FXN GAA850 act 2, CTSL1 counter 41*, PfM18AAP inh -3, SENP1 inh 1 and HDAC3 inhib 10.

High-throughput results from PubChem.
